Columns and labels:
Format in all cases: functional
CCRF-CEM = test: Growth inhibition of human CCRF-CEM cells after 48 hrs
How it was run: (§1)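 NCI ~60-line screen. Cells were grown in RPMI 1640 with 5% FBS and 2 mM L-glutamine and plated at 5000–40000 cells/well. After a 24 h preincubation, five drug concentrations from DMSO stocks were added for 48 h at 37 °C. Cells were TCA-fixed, stained with SRB and read at 515 nm. GI50 was taken from time-zero and control absorbances and reported as pGI50.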

HL-60 = test: Growth inhibition of human HL60 cells after 48 hrs; conditions: HL-60, 48 h; how it was run: as §1
MOLT-4 = test: Growth inhibition of human MOLT4 cells after 48 hrs; conditions: MOLT-4, 48 h; how it was run: as §1
[1] = Growth inhibition of human HS578T cells after 48 hrs; conditions: Hs-578T; how it was run: as §1
RPMI-8226 = test: Growth inhibition of human RPMI8226 cells after 48 hrs; conditions: RPMI-8226, 48 h; how it was run: as §1
A549 = test: Growth inhibition of human A549 cells after 48 hrs; conditions: A549, 48 h; how it was run: as §1
NCI-H226 = test: Growth inhibition of human NCI-H226 cells after 48 hrs; conditions: NCI-H226, 48 h; how it was run: as §1
NCI-H322M = test: Growth inhibition of human NCI-H322M cells after 48 hrs; how it was run: as §1
NCI-H460 = test: Growth inhibition of human NCI-H460 cells after 48 hrs; conditions: NCI-H460, 48 h; how it was run: as §1
NCI-H522 = test: Growth inhibition of human NCI-H522 cells after 48 hrs; conditions: NCI-H522, 48 h; how it was run: as §1
HCC 2998 = test: Growth inhibition of human HCC2998 cells after 48 hrs; conditions: HCC 2998, 48 h; how it was run: as §1
HCT-116 = test: Growth inhibition of human HCT116 cells after 48 hrs; conditions: HCT-116, 48 h; how it was run: as §1
HCT-15 = test: Growth inhibition of human HCT15 cells after 48 hrs; conditions: HCT-15, 48 h; how it was run: as §1
HT-29 = test: Growth inhibition of human HT29 cells after 48 hrs; conditions: HT-29, 48 h; how it was run: as §1
KM12 = test: Growth inhibition of human KM12 cells after 48 hrs; conditions: KM12, 48 h; how it was run: as §1
SF-295 = test: Growth inhibition of human SF295 cells after 48 hrs; conditions: SF-295, 48 h; how it was run: as §1
SNB-19 = test: Growth inhibition of human SNB19 cells after 48 hrs; conditions: SNB-19, 48 h
How it was run: (§2)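 NCI 60-line screen: cells in RPMI 1640 with 5% FBS and 2 mM L-glutamine, plated at 5000–40000 cells/well, grown 24 h (37 °C, 5% CO₂), then exposed to five 10-fold or ½-log dilutions (DMSO stock) for 48 h. Fixed with TCA (final 10% for adherent cells, 16% for suspension cells), then SRB stained with absorbance at 515 nm. GI50 from percentage growth relative to time-zero and control wells.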

U-251 = test: Growth inhibition of human U251 cells after 48 hrs; conditions: U-251, 48 h; how it was run: as §2
M14 = test: Growth inhibition of human M14 cells after 48 hrs; conditions: M14, 48 h; how it was run: as §1
SK-MEL-28 = test: Growth inhibition of human SK-MEL28 cells after 48 hrs; conditions: SK-MEL-28, 48 h; how it was run: as §1
UACC-257 = test: Growth inhibition of human UACC257 cells after 48 hrs; conditions: UACC-257, 48 h; how it was run: as §2
UACC-62 = test: Growth inhibition of human UACC62 cells after 48 hrs; conditions: UACC-62, 48 h; how it was run: as §2
OVCAR-3 = test: Growth inhibition of human OVCAR-3 cells after 48 hrs; conditions: OVCAR-3, 48 h; how it was run: as §1
OVCAR-5 = test: Growth inhibition of human OVCAR5 cells after 48 hrs; conditions: OVCAR-5, 48 h; how it was run: as §1
OVCAR-8 = test: Growth inhibition of human OVCAR8 cells after 48 hrs; conditions: OVCAR-8, 48 h; how it was run: as §1
A498 = test: Growth inhibition of human A498 cells after 48 hrs; conditions: A498, 48 h; how it was run: as §1
ACHN = test: Growth inhibition of human ACHN cells after 48 hrs; how it was run: as §1
CAKI-1 = test: Growth inhibition of human CAKI1 cells after 48 hrs; conditions: CAKI-1, 48 h; how it was run: as §1
RXF 393 = test: Growth inhibition of human RXF393 cells after 48 hrs; conditions: RXF 393, 48 h; how it was run: as §1
SN12C = test: Growth inhibition of human SN12C cells after 48 hrs; how it was run: as §2
DU-145 = test: Growth inhibition of human DU145 cells after 48 hrs; conditions: DU-145, 48 h; how it was run: as §1
MCF7 = test: Growth inhibition of human MCF7 cells after 48 hrs; conditions: MCF7, 48 h; how it was run: as §1
MDA-MB-231 = test: Growth inhibition of human MDA-MB-231 cells after 48 hrs; conditions: MDA-MB-231, 48 h; how it was run: as §1
[2] = read-out: Log LC50 (the source's name) (converted)

In the case of CCOC(=O)CNC(=O)CCCn1c(=O)c2c3ccccc3n(C)c2n2nnc(-c3ccccc3)c12, the GI50 (CCRF-CEM) is reported as 26.3 µM, the LC50 (CCRF-CEM) is reported as over 50.1 µM and the TGI (CCRF-CEM; read-out: pTGI (converted)) is reported as over 50.1 µM. The GI50 (HL-60) was 20.4 µM, the LC50 (HL-60) was over 50.1 µM and the TGI (HL-60; read-out: pTGI (converted)) was over 50.1 µM. The GI50 (MOLT-4) was over 50.1 µM, the LC50 (MOLT-4) was over 50.1 µM and the TGI (MOLT-4; read-out: pTGI (converted)) was over 50.1 µM. It also gave a GI50 [1] of 4.47 µM, an LC50 (50% lethal concentration) [1] of over 50.1 µM and a TGI ([1]; read-out: pTGI (converted)) of over 50.1 µM. The GI50 (RPMI-8226) was 10.7 µM, the LC50 (RPMI-8226) was over 50.1 µM and the TGI (RPMI-8226; read-out: pTGI (converted)) was 33.9 µM. The GI50 (A549) was 33.1 µM, the CC50 (A549; [2]) was over 50.1 µM and the TGI (A549; read-out: pTGI (converted)) was over 50.1 µM. The GI50 (NCI-H226) was 25.1 µM, the CC50 (NCI-H226; [2]) was over 50.1 µM and the TGI (NCI-H226; read-out: pTGI) was over 50.1 µM. The GI50 (NCI-H322M) was over 50.1 µM, the LC50 (NCI-H322M) was over 50.1 µM and the TGI (NCI-H322M; read-out: pTGI (converted)) was over 50.1 µM. It also gave a GI50 (NCI-H460) of over 50.1 µM, an LC50 (NCI-H460) of over 50.1 µM and a TGI (NCI-H460; read-out: pTGI (converted)) of over 50.1 µM. It also gave a GI50 (NCI-H522) of 6.46 µM, an LC50 (NCI-H522) of over 50.1 µM and a TGI (NCI-H522; read-out: pTGI (converted)) of 20 µM. It also gave a GI50 (HCC 2998) of over 50.1 µM, an LC50 (HCC 2998) of over 50.1 µM and a TGI (HCC 2998; read-out: pTGI (converted)) of over 50.1 µM. It also gave a GI50 (HCT-116) of 9.12 µM, an LC50 (HCT-116) of over 50.1 µM and a TGI (HCT-116; read-out: pTGI (converted)) of 27.5 µM. For the same molecule, the GI50 (HCT-15) was over 50.1 µM, the LC50 (HCT-15) was over 50.1 µM and the TGI (HCT-15; read-out: pTGI) was over 50.1 µM. The GI50 (HT-29) was over 50.1 µM, the LC50 (concentration killing 50% of cells) (HT-29) was over 50.1 µM and the TGI (HT-29; read-out: pTGI (converted)) was over 50.1 µM. It also gave a GI50 (KM12) of over 50.1 µM, an LC50 (KM12) of over 50.1 µM and a TGI (KM12; read-out: pTGI (converted)) of over 50.1 µM. The GI50 (SF-295) was 4.79 µM, the LC50 (SF-295) was over 50.1 µM and the TGI (SF-295; read-out: pTGI (converted)) was 17.4 µM. For the same molecule, the LC50 (SNB-19) was 17 µM, the GI50 (U-251) was 4.17 µM and the LC50 (U-251) was 46.8 µM. The TGI (U-251; read-out: pTGI (converted)) was 14.5 µM, the GI50 (M14) was 18.6 µM and the LC50 (M14) was over 50.1 µM. The TGI (M14; read-out: pTGI (converted)) was over 50.1 µM, the GI50 (SK-MEL-28) was over 50.1 µM and the LC50 (SK-MEL-28) was over 50.1 µM. The TGI (SK-MEL-28; read-out: pTGI (converted)) was over 50.1 µM, the GI50 (UACC-257) was over 50.1 µM and the LC50 (UACC-257) was over 50.1 µM. It also gave a TGI (UACC-257; read-out: pTGI (converted)) of over 50.1 µM, a GI50 (UACC-62) of 7.24 µM and an LC50 (UACC-62) of over 50.1 µM. The TGI (UACC-62; read-out: pTGI (converted)) was 21.9 µM, the GI50 (OVCAR-3) was 12.6 µM and the LC50 (OVCAR-3) was over 50.1 µM. For the same molecule, the TGI (OVCAR-3; read-out: pTGI (converted)) was 49 µM, the GI50 (OVCAR-5) was 27.5 µM and the LC50 (concentration killing 50% of cells) (OVCAR-5) was over 50.1 µM. For the same molecule, the TGI (OVCAR-5; read-out: pTGI (converted)) was over 50.1 µM, the GI50 (OVCAR-8) was 25.1 µM and the LC50 (OVCAR-8) was over 50.1 µM. It also gave a TGI (OVCAR-8; read-out: pTGI (converted)) of over 50.1 µM, a GI50 (A498) of 7.59 µM and a CC50 (A498; [2]) of over 50.1 µM. It also gave a TGI (A498; read-out: pTGI (converted)) of 24.5 µM, a GI50 (ACHN) of 9.33 µM and an LC50 (ACHN) of over 50.1 µM. It also gave a TGI (ACHN; read-out: pTGI (converted)) of 33.9 µM, a GI50 (CAKI-1) of 8.32 µM and an LC50 (concentration killing 50% of cells) (CAKI-1) of 47.9 µM. The TGI (CAKI-1; read-out: pTGI (converted)) was 20 µM, the GI50 (RXF 393) was 1.32 µM and the LC50 (RXF 393) was 22.4 µM. For the same molecule, the TGI (RXF 393; read-out: pTGI (converted)) was 4.37 µM, the GI50 (SN12C) was over 50.1 µM and the LC50 (SN12C) was over 50.1 µM. For the same molecule, the TGI (SN12C; read-out: pTGI (converted)) was over 50.1 µM, the GI50 (DU-145) was 32.4 µM and the LC50 (DU-145) was over 50.1 µM. It also gave a TGI (DU-145; read-out: pTGI (converted)) of over 50.1 µM, a GI50 (MCF7) of 31.6 µM and an LC50 (MCF7) of over 50.1 µM. It also gave a TGI (MCF7; read-out: pTGI (converted)) of over 50.1 µM, a GI50 (MDA-MB-231) of 14.8 µM and an LC50 (concentration killing 50% of cells) (MDA-MB-231) of over 50.1 µM. It also gave a TGI (MDA-MB-231; read-out: pTGI (converted)) of 30.9 µM.
